In PubChem BioAssay AID463170 (The Scripps Research Institute Molecular Screening Center, 2010):
Active and inactive are the calls of the source.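 The calls were made as follows: active = fold change of 10 or more over vehicle in p21 reporter light; inactive = fold change below 10.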

Target: Cyclin-dependent kinase inhibitor 1 (Homo sapiens) (UniProt P38936)
Experiment: p21-luciferase fusion stabilization in HeLa – cell-based, luminescence, powder samples, selectivity assay for Wee1 degradation inhibitor project, late-stage follow-up (AID 463170)
Details: at 0.1 µM, stronger effect = higher value
Outline: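 assay system = HeLa cells transiently expressing a p21-luciferase fusion reporter | schedule = 20 h compound treatment, 37 °C | signal = luminescence of p21-luciferase | evaluation = mean fold change versus DMSO | repeats = four replicate wells per compound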

Chain of Cyclin-dependent kinase inhibitor 1 (Homo sapiens) (P38936 whole entry, looked up, the tested form may be a part): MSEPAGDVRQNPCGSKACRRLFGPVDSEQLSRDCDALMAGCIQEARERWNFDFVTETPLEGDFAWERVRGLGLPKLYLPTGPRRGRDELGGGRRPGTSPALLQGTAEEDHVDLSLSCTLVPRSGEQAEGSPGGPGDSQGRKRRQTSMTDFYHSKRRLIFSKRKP

fold change	Structure (SMILES)
2.23 (inactive)	c1ccc2[nH]c(CNc3nc(N4CCOCC4)nc4c3ncn4-c3ccsc3)nc2c1
3.41 (inactive)	O=[N+]([O-])c1cccc2[nH]c(CNc3nc(N4CCOCC4)nc4c3ncn4-c3ccsc3)nc12
